The source of these data is ChEMBL document CHEMBL1687854 (Antimicrob Agents Chemother, 2011).

As usually defined, the AUC(0-inf) is total exposure, with the tail of the curve extrapolated. A low value points to less exposure.

The subject of data set [1] is Homo sapiens. Kind of data set: Toxicity in healthy human assessed as pancreatitis at 500 mg, iv after 2 days. The class given is organism-based. To be noted: in vivo, 48 h.
Data set [2] is described as follows: Terminal half life in end stage renal disease patient undergoing 12 hours continuous venovenous hemofiltration at 500 mg, iv. The class given is ADME, organism-based. To be noted: human, in vivo, read-out: beta t1/2 (converted). In outline:
(§1)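 Prefilter plasma was taken up to 12 h and measured by LC-MS/MS. Terminal λz came from log-linear regression over 1.5–12 h, and t1/2 = 0.693/λz (noncompartmental).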

Data set [3] in a line: AUC (0 to infinity) in end stage renal disease patient undergoing 12 hours continuous venovenous hemodiafiltration at 500 mg, iv. The class given is ADME, organism-based. Details: dose 500 mg, route intravenous, time infinity. To be noted: human, plasma.
Data set [4] is described as follows: Renal clearance in healthy human at 500 mg, iv. The class given is ADME, organism-based, Kidney. To be noted: in vivo, read-out: CL_renal (converted). In outline: (§2)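 Healthy volunteers (n = 12) got a single 1-h 500-mg IV infusion. Plasma was sampled predose and at 0.25–12 h and assayed by LC-MS/MS (LLOQ 0.1 μg/ml). Noncompartmental analysis gave CL = dose/AUC0-∞ and CL_R = 0–12 h urinary amount/AUC0-12. Nonrenal CL = CL − CL_R. Values are means ± SD.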

Data set [5] is described as follows: Terminal half life in end stage renal disease patient undergoing 12 hours continuous venovenous hemodiafiltration at 500 mg, iv. It counts as ADME, organism-based. The settings on record: human, in vivo, read-out: beta t1/2 (converted). A digest of the protocol:
as §1

The nature of data set [6]: AUC (0 to infinity) in end stage renal disease patient undergoing 12 hours continuous venovenous hemofiltration at 500 mg, iv. The settings on record: human, plasma. More on the design: dose 500 mg, time infinity, route intravenous. The class given is ADME, organism-based.
Data set [7] relates to Homo sapiens. As to the kind of experiment: Non-renal clearance in end stage renal disease patient undergoing 12 hours continuous venovenous hemofiltration at 500 mg, iv. It counts as ADME, organism-based. The settings on record: in vivo. A digest of the protocol:
(§3)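 For dialysis-dependent subjects on CVVH or CVVHDF after a 1-h 500-mg IV infusion, nonrenal CL = CL − (CL_R + CL_CRRT). CL_CRRT was the UF (or UF/dialysate) flow rate for each collection interval × the average sieving (or saturation) coefficient, where each coefficient is the fluid/plasma concentration ratio from paired samples at 1.25–12 h. Values are means ± SD.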

Data set [8] deals with Homo sapiens. As to the kind of experiment: Non-renal clearance in healthy human at 500 mg, iv. It counts as ADME, organism-based. The settings on record: in vivo. A digest of the protocol:
as §2

Data set [9] relates to Homo sapiens. As to the kind of experiment: Toxicity in healthy human assessed as pancreatitis at 500 mg, iv after 1 day. The class given is organism-based. To be noted: in vivo, 24 h.
Data set [10] can be described thus: (§4) Clearance in end stage renal disease patient undergoing 12 hours continuous venovenous hemofiltration at 500 mg, iv. The class given is ADME, organism-based. To be noted: human, in vivo, 500 mg.
Data set [11] concerns Homo sapiens. Described as §4. It counts as ADME, organism-based. The settings on record: in vivo, 12 h.
The test system of data set [12] is Homo sapiens. Kind of data set: Non-renal clearance in end stage renal disease patient undergoing 12 hours continuous venovenous hemodiafiltration at 500 mg, iv. The class given is ADME, organism-based. The settings on record: in vivo. In outline: as §3
The nature of data set [13]: (§5) Clearance in healthy human at 500 mg, iv. It counts as ADME, organism-based. The settings on record: in vivo, 500 mg. A digest of the protocol: as §2
The test system of data set [14] is Homo sapiens. The description is as §5. The class given is ADME, organism-based. To be noted: in vivo. A digest of the protocol:
as §2

Data set [15] is described as follows: (§6) Clearance in end stage renal disease patient undergoing 12 hours continuous venovenous hemodiafiltration at 500 mg, iv. It counts as ADME, organism-based. To be noted: human, in vivo, 500 mg.
The subject of data set [16] is Homo sapiens. The data set is described as §6. The class given is ADME, organism-based. To be noted: in vivo, 12 h.

For `C[C@@H](O)[C@H]1C(=O)N2C(C(=O)O)=C(S[C@@H]3CN[C@H](CNS(N)(=O)=O)C3)[C@H](C)[C@H]12` [DORIPENEM], the Activity result with Homo sapiens [1] was “Non-toxic”; in the data set on Homo sapiens [9] it was “Toxic”. Also, the half-life in [2] was 4.24 h; in [5] it was 3.87 h. The AUC(0-inf) is 87.5 µg·h/mL in data set [3] and 114 µg·h/mL in data set [6]. For the same molecule, the CL renal in data set [4] is 153 mL/min. The CL in the data set on Homo sapiens [7] was determined as 3.58 L/h; in the data set on Homo sapiens [8], 6.73 L/h; in the data set on Homo sapiens [11], 4.94 L/h; in the data set on Homo sapiens [12] it was 4.22 L/h; in the data set with Homo sapiens [14], 15.9 L/h; in the data set on Homo sapiens [16] it was 5.98 L/h. Besides, the clearance is 82.4 mL/min in data set [10], 265 mL/min in [13] and 98.2 mL/min in data set [15].
Turning to `C[C@@H](O)[C@@H](C(=O)O)[C@@H]1NC(C(=O)O)=C(S[C@@H]2CN[C@H](CNS(N)(=O)=O)C2)[C@@H]1C`, the CL with Homo sapiens [8] came out at 14.2 L/h.
